The source made the active and inactive calls. The calls are words filed in the database; no cut-off is given here.

These results are taken from ChEMBL document CHEMBL3785029, “Synthesis and Characterization of Fatty Acid Conjugates of Niacin and Salicylic Acid” (J Med Chem, 2016).

Data set [1] can be described thus: Cmax in portal vein cannulated Sprague-Dawley rat at 30 mg/kg, po measured up to 140 mins. Type of data set: ADME, organism-based. More on the design: dose 30 mg/kg, route oral. The conditions noted are these: portal vein blood. Put shortly: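 Sprague Dawley rats surgically fitted with indwelling jugular vein and portal vein cannulas; oral dosing, then serial blood draws from both portal and jugular veins at 10, 20, 40 min and 1, 2, 4, 6 hr post dose; plasma analysed for parent and metabolites by LC/MS/MS.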

For data set [2], the system named is Liver. As to the kind of experiment: Drug metabolism in Sprague-Dawley rat liver assessed as niacin linker metabolite N-(2-aminoethyl)nicotinamide formation at 300 mg/kg, qd administered through oral gavage for 7 days measured 2 hrs post last dose by LC/MS/MS analysis. The conditions noted are these: in vivo. It is filed as ADME, organism-based.
Data set [3] has as its target T1, Sterol regulatory element-binding protein 2 (Homo sapiens) (UniProt Q12772).
T1 sequence (whole entry): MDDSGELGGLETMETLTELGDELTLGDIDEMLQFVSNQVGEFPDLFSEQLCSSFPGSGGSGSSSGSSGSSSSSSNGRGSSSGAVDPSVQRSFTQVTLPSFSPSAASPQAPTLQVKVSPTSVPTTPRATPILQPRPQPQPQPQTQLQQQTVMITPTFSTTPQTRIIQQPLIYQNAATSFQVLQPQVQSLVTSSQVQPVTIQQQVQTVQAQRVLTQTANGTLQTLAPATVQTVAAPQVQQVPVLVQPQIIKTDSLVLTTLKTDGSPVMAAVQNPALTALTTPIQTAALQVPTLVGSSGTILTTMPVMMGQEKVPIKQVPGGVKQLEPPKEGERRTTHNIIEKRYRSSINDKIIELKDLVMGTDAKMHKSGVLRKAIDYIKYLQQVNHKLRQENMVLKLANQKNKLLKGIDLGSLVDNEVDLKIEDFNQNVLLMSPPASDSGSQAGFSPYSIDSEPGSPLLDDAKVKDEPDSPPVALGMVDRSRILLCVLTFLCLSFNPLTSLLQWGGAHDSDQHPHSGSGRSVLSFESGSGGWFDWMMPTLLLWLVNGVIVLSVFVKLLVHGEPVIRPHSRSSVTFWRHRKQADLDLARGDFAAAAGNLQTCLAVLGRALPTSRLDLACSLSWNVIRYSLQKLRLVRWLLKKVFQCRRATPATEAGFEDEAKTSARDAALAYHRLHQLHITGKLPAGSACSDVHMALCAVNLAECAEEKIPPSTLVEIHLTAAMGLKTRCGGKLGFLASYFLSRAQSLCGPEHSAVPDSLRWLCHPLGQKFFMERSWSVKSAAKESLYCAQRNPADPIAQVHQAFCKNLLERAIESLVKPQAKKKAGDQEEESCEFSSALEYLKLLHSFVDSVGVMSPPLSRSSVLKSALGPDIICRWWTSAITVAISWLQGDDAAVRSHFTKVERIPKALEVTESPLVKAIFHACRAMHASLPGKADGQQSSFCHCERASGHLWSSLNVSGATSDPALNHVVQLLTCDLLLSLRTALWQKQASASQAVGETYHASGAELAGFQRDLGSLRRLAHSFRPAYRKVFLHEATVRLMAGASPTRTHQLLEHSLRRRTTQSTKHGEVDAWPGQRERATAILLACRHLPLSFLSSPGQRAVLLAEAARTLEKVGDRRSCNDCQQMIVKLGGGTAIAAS
As to the kind of experiment: Inhibition of SREBP2 maturation in human HepG2 cells at 25 uM after overnight incubation by immunoblot analysis in the presence of atorvastatin. Type of data set: cell-based. In outline: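 Human HepG2 cells incubated with compound (25 and 50 µM), alone or together with 10 µM atorvastatin; mature SREBP-2 protein level assessed.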

The subject of another data set is Mus musculus. The data set can be described thus: Inhibition of PCSK9 levels in po dosed ApoE*3-Leiden mouse plasma administered for 16 weeks. It is filed as functional, organism-based. In outline:
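Transgenic ApoE*3-Leiden mice on high-cholesterol Western-type diet dosed over 16 weeks; plasma PCSK9, total cholesterol, triglycerides and lipoprotein profile (VLDL, LDL) assessed at study end.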

Data set [4] has as its system Plasma. The data set can be described thus: Metabolic stability in beagle dog plasma at 5 uM up to 2 hrs by LC-MS-MS analysis. It is filed as ADME, cell-free, Canis lupus familiaris. In outline: (§1)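 Plasma from each species diluted to 50% with 0.05 M PBS pH 7.4 and prewarmed to 37 °C; compound added at 5 µM final (from DMSO stock diluted in MeOH); triplicate incubations at 37 °C, sampled at 0, 30, 60, 120 min, quenched with acetonitrile containing internal standard, centrifuged, analysed by LC/MS/MS.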

The test system of data set [5] is Plasma. The data set can be described thus: Metabolic stability in mouse plasma at 5 uM up to 2 hrs by LC-MS-MS analysis. Type of data set: ADME, cell-free. Put shortly: as §1
Data set [6] concerns Liver. As to the kind of experiment: Drug metabolism in Sprague-Dawley rat liver assessed as niacin formation at 300 mg/kg, qd administered through oral gavage for 7 days measured 2 hrs post last dose by LC/MS/MS analysis. It is filed as ADME, organism-based. The conditions noted are these: in vivo, BLD = below limit of detection.
Data set [7] in a line: Drug uptake in Sprague-Dawley rat liver at 300 mg/kg, qd administered through oral gavage for 7 days measured 2 hrs post last dose by LC/MS/MS analysis. It is filed as ADME, organism-based. The conditions noted are these: read-out: Drug uptake.
The test system of another data set is Intestine. The data set can be described thus: Drug metabolism in Sprague-Dawley rat intestine assessed as nicotinuric acid formation at 300 mg/kg, qd administered through oral gavage for 7 days measured 2 hrs post last dose by LC/MS/MS analysis. It is filed as ADME, organism-based. The conditions noted are these: in vivo.
The subject of a further data set is Muscle tissue. As to the kind of experiment: Drug metabolism in Sprague-Dawley rat muscle assessed as salicyluric acid formation at 300 mg/kg, po administered for 14 days followed by 7 day washout cycle measured on day 21. The conditions noted are these: in vivo. Type of data set: ADME, organism-based.
Data set [8] in a line: Drug uptake in Sprague-Dawley rat epididymal fat at 300 mg/kg, po administered for 14 days followed by 7 day washout cycle measured on day 21. Type of data set: ADME, organism-based, Epididymal fat pad. The following applies: in vivo.
The test system of data set [9] is Liver. The data set can be described thus: Drug uptake in Sprague-Dawley rat liver at 300 mg/kg, po administered for 14 days followed by 7 day washout cycle measured on day 21. Type of data set: ADME, organism-based. The following applies: in vivo.
Data set [10] deals with Plasma. As to the kind of experiment: Drug metabolism in Sprague-Dawley rat plasma assessed as N-(2-aminoethyl)-2-hydroxy-benzamide formation at 300 mg/kg, po measured up to 24 hrs post dose. Type of data set: ADME, organism-based. The conditions noted are these: in vivo. In outline:
(§2)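 Single oral dose of 300 mg/kg to Sprague Dawley rats. Plasma collected at 0, 0.5, 1, 2, 4, 8 and 24 hr. Analytes were the parent, the salicylate-linker and linker-DHA metabolites, salicylic acid and salicyluric acid; Cmax and AUClast derived.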

The nature of data set [11]: Drug metabolism in Sprague-Dawley rat epididymal fat assessed as salicylic acid formation at 300 mg/kg, po administered for 7 days measured 4 hrs post dose on day 7. It is filed as ADME, organism-based, Epididymal fat pad. The following applies: in vivo. Put shortly:
(§3)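 Male Sprague Dawley rats, groups of 4, dosed orally at 300 mg/kg once daily for 14 days. Animals killed on days 1, 3, 7 and 14, with plasma, brain, epididymal fat, liver and muscle taken 4 hr after dosing. Parent, salicylic acid and salicyluric acid were measured.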

Data set [12] has as its system Rattus norvegicus. The data set can be described thus: Cmax in Sprague-Dawley rat assessed as salicyluric acid at 300 mg/kg, po measured up to 24 hrs post dose. Details: dose 300 mg/kg, route oral. It is filed as ADME, organism-based. The conditions noted are these: in vivo. Put shortly:
as §2

Data set [13] deals with Plasma. As to the kind of experiment: Drug metabolism in Sprague-Dawley rat plasma assessed as salicyluric acid formation at 300 mg/kg, po measured up to 24 hrs post dose. It is filed as ADME, organism-based. The conditions noted are these: in vivo. Put shortly:
as §2

In another data set the test system is Brain. As to the kind of experiment: Drug metabolism in Sprague-Dawley rat brain assessed as salicyluric acid formation at 300 mg/kg, po administered for 14 days followed by 7 day washout cycle measured on day 21. It is filed as ADME, organism-based. The conditions noted are these: in vivo.
Data set [14] has as its system Plasma. As to the kind of experiment: Drug metabolism in Sprague-Dawley rat plasma assessed as salicyluric acid formation at 300 mg/kg, po administered for 7 days measured 4 hrs post dose on day 7. It is filed as ADME, organism-based. The following applies: in vivo. Put shortly:
as §3

Data set [15] has as its system Rattus norvegicus. The data set can be described thus: Cmax in Sprague-Dawley rat assessed as salicylic acid at 300 mg/kg, po measured up to 24 hrs post dose. The conditions noted are these: in vivo. Details: dose 300 mg/kg, route oral. It is filed as ADME, organism-based. In outline: as §2

In the case of `CC/C=C\C/C=C\C/C=C\C/C=C\C/C=C\CCCC(=O)NCCNC(=O)c1cccnc1`, the peak level in data set [1] (Cmax) was 418 ng/mL. In addition, the Drug metabolism in the data set with Liver [2] is 10910 ng/g; with Liver [6], “BLD”; in the data set on Intestine it was 1387 ng/g. Further, the inhibition result (in [3]; in the data set with Mus musculus) was “Active” in each case. Besides, the Stability result in the data set on Plasma [4] and in the data set on Plasma [5] was “Stable” each time. Further, the concentration at 2 h in [7] was found to be 7.5 ng/g.

Consider `CC/C=C\C/C=C\C/C=C\C/C=C\C/C=C\C/C=C\CCC(=O)NCCNC(=O)c1ccccc1O` [EDASALONEXENT], for which the Drug metabolism entry was “metabolite_notdetected” in the data set with Muscle tissue; “metabolite_detected” in the data set with Plasma [10]; 65.03 ng/g in data set [11]; “metabolite_detected” with Plasma [13]; “metabolite_notdetected” in the data set with Brain; 764.41 ng/mL in the data set on Plasma [14]. For the same molecule, the Drug uptake entry (in [8]; in the data set with Liver [9]) was “Not Active” each time. For the same molecule, the values for the Cmax in the data set on Rattus norvegicus [12] and in the data set on Rattus norvegicus [15] were 563 ng/mL and 75 ng/mL, respectively.
